This is an account of results in ChEMBL document CHEMBL6134784, “Furoxan-piplartine hybrids as effective NO donors and ROS inducers in PC3 cancer cells: design, synthesis, and biological evaluation” (RSC Med Chem, 2024).

Test [1] concerns PC-3. Description: Cytotoxicity against human PC-3 cells assessed as cell growth inhibition at 0.05 uM measured after 48 hrs by CCK-8 assay relative to control. To be noted: read-out: GI. It counts as functional. Summed up:
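PC3 at 1×10^4 cells per well attached 24 h, pretreated 1 h with carboxy-PTIO (0, 0.50, 3.13, 6.25, 12.50, 25, 50 μM), then compound added for 48 h; washed three times with PBS, growth read by CCK-8 as percent inhibition versus control cells; two experiments in triplicate.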
In general terms: Tetrazolium dyes change colour on reduction, which living cells bring about.

Test [2] relates to PC-3. Briefly: Induction of apoptosis in human PC-3 cells assessed as late apoptotic cells at 0.05 uM measured after 6 hrs by Alexa Fluor 488-annexin V/propidium iodide staining based flow cytometry (reference value: 3.37%). It counts as functional. Background: Flow cytometry measures light scatter and fluorescence of single cells or particles in a stream.
Test [3] deals with PC-3. Description: Cell cycle arrest in human PC-3 cells assessed as reduction in cell accumulation at G0/G1 phase at 0.05 uM measured after 3 hrs by propidium iodide staining based flow cytometry. It counts as functional. In outline: (§1)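 PC3 cells seeded 1×10^5 per well in 6-well plates, exposed 3 h, with or without 1 mM N-acetyl-L-cysteine pretreatment; vehicle 0.1% DMSO. Harvested with trypsin-EDTA, fixed in 75% ethanol in PBS at 4 °C for 30 min, stained 1 h with RNase (1.5 mg mL^-1) and propidium iodide (90 μg mL^-1); DNA content by flow cytometry. Phase fractions compared with control by ANOVA/Tukey.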

Test [4] has as its system PC-3. Briefly: Induction of mitochondrial membrane potential loss in human PC-3 cells at 0.05 uM measured after 30 mins by MitoTracker Red based confocal microscopy. The format is functional, cell-based. In outline:
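Confocal imaging of PC3 cells loaded with CellROX Green (2.5 μM) and MitoTracker Red (0.5 μM) for 30 min at 37 °C, then three PBS washes and immediate capture. The MitoTracker dye stains intact mitochondria and diffuses out when membrane potential drops. Vehicle 0.1% DMSO served as negative control and 1 mM H2O2 as positive control.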

For test [5], the system named is PC-3. Briefly: Cell cycle arrest in human PC-3 cells assessed as down regulation of cyclin D1 expression at 0.05 uM measured after 3 hrs by Western blot analysis. The format is functional, cell-based. Summed up:
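Western blot: PC3 seeded 1×10^7 per 100 mm dish, treated 3 h or 6 h, lysed in RIPA with protease/phosphatase inhibitors; 50 μg protein on 12% SDS-PAGE, PVDF transfer, 5% milk block, anti-cyclin D1 (1:1000) overnight at 4 °C, HRP anti-rabbit secondary, β-actin loading control, ECL detection and band densitometry; two independent experiments.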

The subject of test [6] is PC-3. Description: Induction of morphological changes in human PC-3 cells assessed as loss of adhesion at 0.05 uM measured after 24 hrs by phase contrast microscopy. It counts as functional, cell-based. In outline:
(§2)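 PC3 cells were seeded at 1×10^5 per well in 6-well plates and treated after 24 h, with or without 1 mM N-acetyl-L-cysteine. The same observation field was imaged by phase contrast microscopy at 1, 2, 3, 4 and 24 h. DMSO vehicle served as control.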

Test [7] has as its system PC-3. Briefly: Cytotoxicity against human PC-3 cells assessed as reduction in cell viability at 0.05 uM measured after 24 hrs in presence of antioxidant N-acetyl-L-cysteine by SRB assay. The format is functional, cell-based. Summed up:
(§3)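 SRB assay: PC3 seeded 1×10^4 per well, after 24 h exposed 24 h at 37 °C, 5% CO2 with or without 1 mM N-acetyl-L-cysteine; vehicle 0.1% DMSO. Fixed with 15% TCA at 4 °C for 1 h, dried, stained 0.4% sulforhodamine B, dye solubilized in 10 mM Tris, absorbance 540 nm; ANOVA/Tukey.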
A general note: In SRB staining, fixed cells bind dye roughly in proportion to their protein.

Test [8] has as its system PC-3. Briefly: Cytotoxicity against human PC-3 cells assessed as reduction in cell viability at 0.05 uM measured after 24 hrs by SRB assay. It counts as functional, cell-based. Summed up:
as §3

The test system of test [9] is PC-3. Description: Induction of morphological changes in human PC-3 cells assessed as reduction in cell density at 0.05 uM measured after 24 hrs by phase contrast microscopy. It counts as functional, cell-based. Summed up:
as §2

The test system of test [10] is PC-3. Briefly: Induction of apoptosis in human PC-3 cells assessed as early apoptotic cells at 0.05 uM measured after 6 hrs by Alexa Fluor 488-annexin V/propidium iodide staining based flow cytometry (reference value: 6%). The format is functional.
Test [11] has as its system PC-3. Briefly: Induction of morphological changes in human PC-3 cells assessed as cell rounding at 0.05 uM measured after 24 hrs in presence of antioxidant N-acetyl-L-cysteine by phase contrast microscopy. It counts as functional, cell-based. Summed up:
as §2

Test [12] concerns PC-3. Briefly: Induction of apoptosis in human PC-3 cells assessed as effect on BCL2 gene expression at 0.05 uM measured after 3 hrs by qPCR analysis. The format is functional, cell-based. In outline: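 Seeded 1×10^5 cells per well in 6-well plates; PC3 treated 3 h. Total RNA extracted, qPCR; each target normalized to reference gene (β-actin) by efficiency-corrected ΔΔCt (Pfaffl) against a control calibrator sample, efficiencies from amplification profiles. Mean ± SEM of four independent experiments.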

Test [13] concerns PC-3. Briefly: Cell cycle arrest in human PC-3 cells assessed as accumulation of cells at sub-G1 phase at 0.05 uM measured after 3 hrs by propidium iodide staining based flow cytometry (reference value: 0.75 +/- 0.21%). The format is functional. Summed up:
as §1

The test system of test [14] is PC-3. Briefly: Induction of morphological changes in human PC-3 cells assessed as reduction in cell density at 0.24 uM measured after 24 hrs in presence of antioxidant N-acetyl-L-cysteine by phase contrast microscopy. It counts as functional, cell-based. Summed up:
as §2

In test [15] the test system is PC-3. Description: Induction of apoptosis in human PC-3 cells assessed as late apoptotic cells at 0.24 uM measured after 6 hrs by Alexa Fluor 488-annexin V/propidium iodide staining based flow cytometry (reference value: 3.37%). It counts as functional.
Test [16] relates to PC-3. Description: Induction of apoptosis in human PC-3 cells assessed as necrotic cells at 0.24 uM measured after 6 hrs by Alexa Fluor 488-annexin V/propidium iodide staining based flow cytometry (reference value: 1.28%). The format is functional.
Test [17] deals with PC-3. Description: Cytotoxicity against human PC-3 cells assessed as reduction in cell viability at 0.24 uM measured after 24 hrs in presence of antioxidant N-acetyl-L-cysteine by SRB assay. The format is functional, cell-based. In outline:
as §3

For test [18], the system named is PC-3. Description: Induction of apoptosis in human PC-3 cells assessed as early apoptotic cells at 0.24 uM measured after 6 hrs by Alexa Fluor 488-annexin V/propidium iodide staining based flow cytometry (reference value: 6%). It counts as functional.

Structures are written as SMILES. The source made the active and inactive calls. The rule behind the calls is not given here.

Take `COc1cc(/C=C/C(=O)N2CCC=CC2=O)cc(OC)c1OCCCCCCCCCCCCOc1no[n+]([O-])c1S(=O)(=O)c1ccccc1`: in test [1], the inhibition of growth at 0.05 µM was found to be 65%. Further, the Activity in test [2] was 81.12%; in [3] it was “Active; Significant Reduction Observed”; in [6], “Active; Partial Loss Of Adhesion Observed”; in test [10] it was 6.6%; in test [13], 9.8%. Moreover, the result in test [4], in test [5], in test [8] and in test [9] was Active. Also, the result in [7], in test [11] and in test [12] was inactive.

Consider `COc1cc(/C=C/C(=O)N2CCC=CC2=O)cc(OC)c1OCCCOc1no[n+]([O-])c1S(=O)(=O)c1ccccc1`, for which the result in [14] and in test [17] was inactive. Also, the values for the Activity in test [15], in test [16] and in [18] were 43.61%, 0.81% and 9.17%, respectively.
